Test results as given in ChEMBL document CHEMBL1914448, “Proteolytically stable cancer targeting peptides with high affinity for breast cancer cells” (J Med Chem, 2011).
Calls of active or inactive are those of the source. Peptide text beside a SMILES is read from it.

Tests used:
HUVEC [1] = assay: Drug uptake in human HUVEC cells assessed as increase in fluorescently labeled cells after 30 mins by FACS analysis relative to untreated control; assay type: ADME, cell-based; conditions: 0.5 h
Procedure, shortened: (§1)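 Cells grown to 80% confluence, trypsinized, seeded at 10^6 per well for 24 h at 37 °C, then exposed to FITC-labeled peptides at 10−5 mol/L in serum-free medium for 30 min at 37 °C. Washed three times with PBS, trypsinized to strip surface-bound peptide, analyzed by flow cytometry. Untreated-cell autofluorescence set the cutoff for labeled cells. Repeated 2−3 times.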

[2] = Cytotoxicity against human MDA-MB-435 cells assessed as cell viability up to 100 uM by MTT assay; assay type: cell-based; conditions: read-out: Activity
Procedure, shortened: (§2)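 MDA-MB-435 cells seeded at 1 × 10^4 cells/well in serum-free RPMI with antibiotics, 37 °C, 5% CO2; after 24 h, peptides (1−100 μM, made up in sterile water) added for 48 h; doxorubicin positive control, untreated negative control. MTT (5 mg/mL medium) 3.5 h, formazan dissolved in DMSO, A570 with 650 nm reference. Viability = absorbance treated/untreated; triplicate, mean.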

Liver [3] = assay: Proteolytic stability in CD1 mouse liver homogenate up to 48 hrs by RP-HPLC analysis; assay type: ADME, tissue-based; conditions: tissue homogenate
Procedure, shortened: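 Homogenate prepared from male CD-1 mouse liver in ice-cold HEPES pH 7.4, centrifuged, and its protein set by BCA. Peptide stock (1 mM in 5% ACN/water) diluted into homogenate plus RPMI pH 7.4 (2.94 mg protein total), shaken at 37 °C up to 48 h. Timed aliquots analyzed by RP-HPLC.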

MDA-MB-231 [4] = assay: Drug uptake in human MDA-MB-231 cells assessed as increase in fluorescently labeled cells at 10 '-5 mol/L after 30 mins by FACS analysis relative to WNleEAAYQRFL peptide; assay type: ADME, cell-based; conditions: mda-mb-231, 0.5 h, 10 µM; procedure, shortened: as §1
MCF-10A = assay: Drug uptake by human MCF10A cells assessed as increase in fluorescently labeled cells after 30 mins by FACS analysis relative to untreated control; assay type: ADME, cell-based; conditions: 0.5 h; procedure, shortened: as §1
MDA-MB-435 [5] = assay: Drug uptake in human MDA-MB-435 cells assessed as internalization at 10 '-5 mol/L after 30 mins by fluorescence microscopy; assay type: ADME, cell-based; conditions: mda-mb-435, 0.5 h, 10 µM
Procedure, shortened: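 MDA-MB-435 cells (50 000) grown on coverslips for 24 h at 37 °C, then given FITC-labeled peptide at 10−5 mol/L in serum-free medium for 30 min at 37 °C. Washed, fixed on ice with 2% formaldehyde for 20 min, nuclei stained with DAPI. Imaged by fluorescence microscopy at 20×; internalization confirmed by confocal optical sectioning, 40× oil lens, 1.64 μm steps.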

Serum [6] = assay: Proteolytic stability in human serum assessed as compound degradation from 0.5 to 24 hrs by RP-HPLC analysis; assay type: ADME, cell-free
Procedure, shortened: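 25% human serum in RPMI, equilibrated at 37 °C, with peptide added from a 1 mM aqueous stock. Aliquots taken at 0, 0.5, 1, 5 and 24 h, proteins precipitated with methanol at 4 °C and spun down. Supernatant run on C18 RP-HPLC with a 12−100% IPA/water gradient, detection at 214 nm. Peaks quantified by area; identity checked by MALDI-TOF.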

MDA-MB-435 [7] = assay: Drug uptake in human MDA-MB-435 cells at 10 '-5 mol/L after 30 mins by confocal microscopy; assay type: ADME, cell-based; conditions: mda-mb-435, 0.5 h, 10 µM
Procedure, shortened: (§3)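 MDA-MB-435 or HUVEC cells (50,000) grown on coverslips for 24 h at 37 °C, then exposed to FITC-labelled peptide at 10−5 mol/L in serum-free medium for 30 min at 37 °C. Cells washed, fixed on ice in 2% formaldehyde for 20 min, nuclei stained with DAPI. Imaged by fluorescence microscopy (20×); the same samples were taken to confocal optical sectioning (40× oil) to confirm internalization.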

MDA-MB-435 [8] = assay: Drug uptake in human MDA-MB-435 cells assessed as increase in fluorescently labeled cells at 10 '-5 mol/L after 30 mins by FACS analysis relative to WNleEAAYQRFL peptide; assay type: ADME, cell-based; conditions: mda-mb-435, 0.5 h, 10 µM; procedure, shortened: as §1
Homo sapiens = species: Homo sapiens; assay: Binding affinity to human MDA-MB-435 cell membrane at 10 '-5 mol/L after 30 mins by fluorescence microscopy; procedure, shortened: as §3
HUVEC [9] = assay: Drug uptake in human HUVEC cells at 10 '-5 mol/L after 30 mins by confocal microscopy; assay type: ADME, cell-based; conditions: 0.5 h, 10 µM; procedure, shortened: as §3
MCF7 [10] = assay: Drug uptake in human MCF7 cells assessed as increase in fluorescently labeled cells at 10 '-5 mol/L after 30 mins by FACS analysis relative to WNleEAAYQRFL peptide; assay type: ADME, cell-based; conditions: mcf7, 0.5 h, 10 µM; procedure, shortened: as §1
MDA-MB-435 [11] = assay: Growth inhibition of human MDA-MB-435 cells at 15 uM by MTT assay; assay type: functional, cell-based; procedure, shortened: as §2
MDA-MB-231 [12] = assay: Drug uptake in human MDA-MB-231 cells assessed as increase in fluorescently labeled cells at 10 '-5 mol/L after 30 mins by FACS analysis relative to untreated control; assay type: ADME, cell-based; conditions: mda-mb-231, 0.5 h, 10 µM
Procedure, shortened: (§4)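 Cells grown to 80% confluence, trypsinized, seeded at 10^6 per well and cultured 24 h. They were then exposed to FITC-peptide at 10−5 mol/L in serum-free medium for 30 min at 37 °C, washed, and trypsinized to strip surface-bound peptide. Read by flow cytometry as percent cells above the autofluorescence cutoff of untreated cells. Repeated 2−3 times.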

MDA-MB-435 [13] = assay: Drug uptake in human MDA-MB-435 cells assessed as increase in fluorescently labeled cells at 10 '-5 mol/L after 30 mins by FACS analysis relative to untreated control; assay type: ADME, cell-based; conditions: mda-mb-435, 0.5 h, 10 µM; procedure, shortened: as §4
MCF7 [14] = assay: Drug uptake in human MCF7 cells assessed as increase in fluorescently labeled cells at 10 '-5 mol/L after 30 mins by FACS analysis relative to untreated control; assay type: ADME, cell-based; conditions: mcf7, 0.5 h, 10 µM; procedure, shortened: as §4
MDA-MB-435 [15] = assay: Binding affinity to human MDA-MB-435 cells assessed as decrease in fluorescence after 30 mins by FACS analysis in the presence of unlabelled compound; assay type: functional, cell-based
Procedure, shortened: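 Competition assay by flow cytometry in MDA-MB-435 cells. FITC-labelled peptide at 10−5 mol/L was co-incubated with a 50-fold excess of the same unlabelled peptide for 30 min at 37 °C. Cells washed with ice-cold PBS, then FACS as in the uptake assay. Repeated 2−3 times.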

Liver [16] = assay: Proteolytic stability in CD1 mouse liver homogenate after 15 mins by RP-HPLC analysis; assay type: ADME, tissue-based; conditions: tissue homogenate, 0.25 h
Procedure, shortened: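 Liver homogenate from male CD-1 mice, made in ice-cold HEPES pH 7.4 and centrifuged; supernatant adjusted to 14.7 mg/mL protein. Peptide added from a 1 mM stock in 5% ACN/water (100 μL) to 200 μL homogenate plus 700 μL RPMI, pH 7.4 (2.94 mg protein). Incubated at 37 °C with shaking, sampled at intervals, and analysed by RP-HPLC.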

MDA-MB-435 [17] = assay: Binding affinity to human MDA-MB-435 cells by CyQuant GR fluorescent dye-based assay; assay type: functional, cell-based
Serum [18] = assay: Proteolytic stability in human serum assessed as compound degradation after 30 mins by RP-HPLC analysis; assay type: ADME, cell-free; conditions: 0.5 h
Procedure, shortened: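 Final mix of 25% human serum in RPMI, equilibrated at 37 °C for 15 min. Peptide added from a 1 mM water stock (100 μL into 1 mL total). Aliquots taken at 0, 0.5, 1, 5 and 24 h and quenched in methanol; serum proteins pelleted. Supernatant analysed by RP-HPLC (12–100% IPA/water, 214 nm); peaks integrated, with fragments identified by MALDI-TOF.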

Drug uptake (HUVEC [1]) [%]	Stability (Liver [3])	fold change (FC) (MDA-MB-231 [4])	Drug uptake (MCF-10A) [%]	Drug uptake (MDA-MB-435 [5])	Stability (Serum [6])	fold change (FC) (MDA-MB-435 [8])	fold change (FC) (MCF7 [10])	Compound	viability [2] [%]	Drug uptake (MDA-MB-435 [7])	Activity (Homo sapiens)	Drug uptake (HUVEC [9])	growth inhibition (GI) (MDA-MB-435 [11])	Drug uptake (MDA-MB-231 [12]) [%]	Drug uptake (MDA-MB-435 [13]) [%]	Drug uptake (MCF7 [14]) [%]	Activity (MDA-MB-435 [15])	Stability (Liver [16])	Kd (MDA-MB-435 [17]) [µM]	Stability (Serum [18])
30	Stable	3	50	Active	Stable	3	3	CCCC[C@H](NC(=O)C[C@H](N)C(=O)NCc1cccc2ccccc12)C(=O)N[C@@H](CCC(=O)O)C(=O)N[C@@H](CC(=O)N[C@@H](C)C(=O)N[C@@H](Cc1ccc(O)cc1)C(=O)N[C@@H](CCC(N)=O)C(=O)N[C@@H](CC(=O)N[C@@H](Cc1ccccc1)C(=O)N[C@@H](CC(C)C)C(=O)O)C(=O)NCCCCN)C(=O)NC	> 98	Active	Active	Not Active	–	–	–	–	–	–	–	–
35	Stable	3	55	–	Stable	3	3	CCCC[C@H](NC(=O)C[C@H](N)C(=O)NCc1cccc2ccccc12)C(=O)N[C@@H](CCC(=O)O)C(=O)N[C@@H](C)C(=O)N[C@@H](CC(=O)N[C@@H](Cc1ccc(O)cc1)C(=O)N[C@@H](CCC(N)=O)C(=O)N[C@@H](CC(=O)N[C@@H](Cc1ccccc1)C(=O)N[C@@H](CC(C)C)C(=O)O)C(=O)NCCCCN)C(=O)NC	> 98	–	–	–	–	–	–	–	–	–	–	–
–	–	–	–	–	–	–	–	COc1cccc2c1C(=O)c1c(O)c3c(c(O)c1C2=O)C[C@@](O)(C(=O)CO)C[C@@H]3O[C@H]1C[C@H](N)[C@H](O)[C@H](C)O1	–	–	–	–	Active	–	–	–	–	–	–	–
–	–	–	–	–	–	–	–	CCCC[C@H](NC(=O)[C@@H](N)Cc1c[nH]c2ccccc12)C(=O)N[C@@H](CCC(=O)O)C(=O)N[C@@H](C)C(=O)N[C@@H](C)C(=O)N[C@@H](Cc1ccc(O)cc1)C(=O)N[C@@H](CCC(N)=O)C(=O)N[C@@H](CCCNC(=N)N)C(=O)N[C@@H](Cc1ccccc1)C(=O)N[C@@H](CC(C)C)C(=O)O (HELM PEPTIDE1{W.[Nle].E.A.A.Y.Q.R.F.L}$$$$V2.0)	–	–	–	–	–	16	10	22	–	Unstable	42	Unstable
–	–	–	–	–	–	–	–	H-WEEAAYQRFL-OH	–	–	–	–	–	33	14	60	–	–	–	–

Compound	Drug uptake (HUVEC [1]) [%]	Stability (Liver [3])	fold change (FC) (MDA-MB-231 [4])	Drug uptake (MCF-10A) [%]	Drug uptake (MDA-MB-435 [5])	Stability (Serum [6])	fold change (FC) (MDA-MB-435 [8])	fold change (FC) (MCF7 [10])	viability [2] [%]	Drug uptake (MDA-MB-435 [7])	Activity (Homo sapiens)	Drug uptake (HUVEC [9])	growth inhibition (GI) (MDA-MB-435 [11])	Drug uptake (MDA-MB-231 [12]) [%]	Drug uptake (MDA-MB-435 [13]) [%]	Drug uptake (MCF7 [14]) [%]	Activity (MDA-MB-435 [15])	Stability (Liver [16])	Kd (MDA-MB-435 [17]) [µM]	Stability (Serum [18])
CCCC[C@@H](NC(=O)[C@@H](N)Cc1c[nH]c2ccccc12)C(=O)N[C@@H](CCC(=O)O)C(=O)N[C@@H](C)C(=O)N[C@@H](C)C(=O)N[C@@H](Cc1ccc(O)cc1)C(=O)N[C@@H](CCC(N)=O)C(=O)N[C@H](CCCNC(=N)N)C(=O)N[C@@H](Cc1ccccc1)C(=O)N[C@@H](CC(C)C)C(=O)O (HELM PEPTIDE1{W.[CCCC[C@@H](N[*:1])C(=O)[*:2]].E.A.A.Y.Q.[dR].F.L}$$$$V2.0)	12	Stable	3.5	36	–	Stable	3.5	3.5	> 98	Active	Active	Not Active	–	45	35	68	inactive	–	–	–
